Experimental data published in PubChem BioAssay AID2341 (Sanford-Burnham Center for Chemical Genomics, 2010).
Calls of active or inactive are those of the source.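 The calls were made as follows: active = half-maximal potency under 10 µM when retested across doses; inactive = the rest.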

These compounds were tested against Cannabinoid receptor 1 (Homo sapiens) (UniProt P21554) (assay: human CB1 agonism via arrestin-GFP redistribution – imaging, U2OS cells, beta-arrestin-GFP, powder samples, SAR follow-up (AID 2341)). Conditions: U2OS CB1 beta-arrestin-GFP translocation imaging.
Cannabinoid receptor 1 (Homo sapiens), sequence (P21554 whole entry, looked up): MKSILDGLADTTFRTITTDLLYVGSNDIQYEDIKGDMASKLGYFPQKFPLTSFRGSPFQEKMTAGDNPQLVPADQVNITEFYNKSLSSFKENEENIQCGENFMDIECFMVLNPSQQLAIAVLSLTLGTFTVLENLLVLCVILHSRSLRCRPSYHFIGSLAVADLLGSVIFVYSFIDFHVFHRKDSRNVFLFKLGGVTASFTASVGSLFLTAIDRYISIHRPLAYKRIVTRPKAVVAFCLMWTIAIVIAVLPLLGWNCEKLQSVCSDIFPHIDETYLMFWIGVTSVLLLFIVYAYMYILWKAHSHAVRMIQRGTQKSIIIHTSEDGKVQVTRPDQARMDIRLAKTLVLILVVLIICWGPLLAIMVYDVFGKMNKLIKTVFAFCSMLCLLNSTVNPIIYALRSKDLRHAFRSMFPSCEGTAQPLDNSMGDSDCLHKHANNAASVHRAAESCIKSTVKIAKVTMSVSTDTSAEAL
Summary of the method: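 System: U2OS cells stably co-expressing human CB1 and β-arrestin-GFP | Buffer or medium: Serum-free MEM during compound exposure | Dosing: Ten-point series, 62 nM to 32 µM, 0.31% DMSO | Timing: 60 min compound treatment, 37 °C | Replication: Duplicate wells per dose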

| EC50 | Structure (SMILES) |
| --- | --- |
| > 32 µM (inactive) | O=C(CSc1nc2ccccc2s1)N1c2ccccc2Sc2ccc(Cl)cc21 |
| > 32 µM (inactive) | O=C(CSc1nc2ccccc2s1)N1c2ccccc2Sc2ccc(C(F)(F)F)cc21 |
| > 32 µM (inactive) | COc1ccccc1/C=C/C(=O)NC(=S)Nc1ccc(S(=O)(=O)N(C)c2ccccc2)cc1 |
| > 32 µM (inactive) | Cc1occc1C(=O)Nc1ccc(OCc2ccccc2)cc1 |
| > 32 µM (inactive) | COc1cc2c(cc1NC(=O)CSc1ccccc1)oc1ccccc12 |
| > 32 µM (inactive) | COc1ccc(-c2csc(NC(=O)CSc3nnc4c(C)cc5ccccc5n34)n2)cc1 |
| > 32 µM (inactive) | COc1cc2c(cc1NC(=O)C(C)Sc1ccc(NC(C)=O)cc1)oc1ccccc12 (stereo unspecified) |
| > 32 µM (inactive) | COc1ccc2cc(C)c3nnc(SCC(=O)Nc4nc(-c5ccc(F)cc5)cs4)n3c2c1 |
| > 32 µM (inactive) | COc1ccc2c(c1)cc(C)c1nnc(SCC(=O)N(C)c3nc(-c4ccccc4)cs3)n12 |

More lines, now with the values behind:

| Structure (SMILES) | EC50 |
| --- | --- |
| CC(C)Oc1ccc(S(=O)(=O)N2CCOCC2)cc1NC(=O)c1ccc(N2CCCC2=O)cc1 | > 32 µM (inactive) |
| CN(C)S(=O)(=O)c1ccc(N2CCCC2)c(C(=O)N2CCN(c3ccc([N+](=O)[O-])cc3)CC2)c1 | > 32 µM (inactive) |
| CC(C)NS(=O)(=O)c1ccc(NC(=S)NC(=O)c2ccc(-c3ccccc3)cc2)cc1 | > 32 µM (inactive) |
| CCCN(CCC)Cc1c(C(=O)NN=C/C(C)=C\c2ccco2)nnn1-c1nonc1N | > 32 µM (inactive) |
| CC(C)=CC(=O)Nc1ccc(OCc2ccccc2)cc1 | > 32 µM (inactive) |
| CCCN(CCC)Cc1c(C(=O)NN=C/C(C)=C\c2ccccc2)nnn1-c1nonc1N | > 32 µM (inactive) |
| COc1ccc(S(=O)(=O)N2CCOCC2)cc1NC(=O)c1cc2c(s1)CCCC2 | > 32 µM (inactive) |
| C/C(C=NNC(=O)c1nnn(-c2nonc2N)c1CN1CCC(C)CC1)=C/c1ccccc1 | > 32 µM (inactive) |
| C=CCN(CC=C)S(=O)(=O)c1ccc(NC(=S)NC(=O)c2ccc(-c3ccccc3)cc2)cc1 | > 32 µM (inactive) |
| CCCN(CCC)Cc1c(C(=O)NN=Cc2c[nH]c3ccccc23)nnn1-c1nonc1N | > 32 µM (inactive) |
| CC(Sc1nc2cc(Cl)ccc2s1)C(=O)Nc1cccc(S(=O)(=O)N2CCOCC2)c1 (stereo unspecified) | > 32 µM (inactive) |
| Cc1cccc(N2CCN(C(=O)c3cc(S(=O)(=O)N(C)C)ccc3N3CCCC3)CC2)c1C | > 32 µM (inactive) |
